Experimental data published in ChEMBL document CHEMBL1156127, “Synthesis, anticonvulsant activity and 3D-QSAR study of some prop-2-eneamido and 1-acetyl-pyrazolin derivatives of aminobenzothiazole” (Eur J Med Chem, 2010).

What was measured:
Mus musculus [1] = experiment: Anticonvulsant activity in ip dosed albino mouse assessed as absence of hind limb tonic extension after 0.5 hrs by MES test; format: functional, Hindlimb; conditions: for ED50: Mus musculus, albino, Hindlimb, ip, 0.5 h
In short: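 Mice given compound ip at 20–1000 µmol/kg, suspended in 0.5% methyl cellulose/water. Seizure induced 0.5 h later by electroconvulsometer, 50 mA, 60 cycle alternating current, 0.25 s via ear clip electrodes. Protection is reduced duration or absence of hind limb tonic extension. ED50 from at least three doses giving 10–90% protection.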

Mus musculus [2] = species: Mus musculus; experiment: Protection index, ratio of TD50 to ED50 by MES test for albino mouse; format: functional
In short: (§1)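 Mice were trained on a 3.2 cm rod turning at 6 rpm, then dosed ip at 20–1000 µmol/kg and tested at 0.5 h. […] PI = TD50/ED50, with ED50 from the MES test.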

[3] = Neurotoxicity in ip dosed albino mouse during 1 min by rotarod test; format: toxicity, organism-based; conditions: in vivo; in short: as §1
Mus musculus [4] = experiment: Anticonvulsant activity in ip dosed albino mouse treated 0.5 hrs before PTZ challenge by scPTZ test; format: functional
In short: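 Compound given ip (20–1000 µmol/kg in 0.5% methyl cellulose) 0.5 h before pentylenetetrazole, which was dissolved in 0.9% NaCl and injected subcutaneously in the posterior midline of mice. Onset and severity of convulsions were scored, and ED50 was derived.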

Row | SMILES | pED50 (Mus musculus [1]) | ED50 (Mus musculus [1]) [µmol/kg] | PI (Mus musculus [2]) | TD50 at 1 min [3] [µmol/kg] | ED50 (Mus musculus [4]) [µmol/kg]
1 | COc1ccc(C2CC(Nc3nc4ccccc4s3)=NN2C(C)=O)cc1 (stereo unspecified) | 3.65 | 226 | 1.63 | 369 | 
2 | CC(=O)N1N=C(Nc2nc3ccccc3s2)CC1c1ccco1 (stereo unspecified) | 3.42 | 382 | 1.41 | 538 | 
3 | CC(=O)N1N=C(Nc2nc3ccc(Cl)cc3s2)CC1c1ccc(O)cc1 (stereo unspecified) | 3.97 | 106 | 1.97 | 210 | 107
4 | COc1ccc(C2CC(Nc3nc4ccc(Cl)cc4s3)=NN2C(C)=O)cc1O (stereo unspecified) | 3.89 | 127 | 2.16 | 276 | 132
5 | COc1ccc(/C=C/C(=O)Nc2nc3ccc(C)cc3s2)cc1 | 3.68 | 209 | 2.24 | 468 | 
6 | CC(=O)N1N=C(Nc2nc3ccccc3s2)CC1c1ccccc1 (stereo unspecified) | 3.5 | 315 | 1.57 | 498 | 
7 | CC(=O)N1N=C(Nc2nc3ccccc3s2)CC1c1ccc(O)cc1 (stereo unspecified) | 3.6 | 249 | 2.06 | 513 | 
8 | O=C(/C=C/c1ccco1)Nc1nc2ccccc2s1 | 3.11 | 781 | 1.15 | 898 | 
9 | O=C(/C=C/c1ccco1)Nc1nc2ccc(Cl)cc2s1 | 3.26 | 544 | 1.2 | 658 | 
10 | COc1ccc(C2CC(Nc3nc4ccc([N+](=O)[O-])cc4s3)=NN2C(C)=O)cc1 (stereo unspecified) | 3.84 | 145 | 1.69 | 246 | 149
11 | COc1ccc(/C=C/C(=O)Nc2nc3ccc([N+](=O)[O-])cc3s2)cc1O | 3.43 | 372 | 2.13 | 793 | 
12 | COc1ccc(/C=C/C(=O)Nc2nc3ccccc3s2)cc1O | 3.31 | 495 | 1.12 | 556 | 
13 | COc1ccc(/C=C/C(=O)Nc2nc3ccccc3s2)cc1 | 3.36 | 435 | 1.24 | 540 | 
14 | Cc1ccc2nc(NC(=O)/C=C/c3ccccc3)sc2c1 | 3.42 | 380 | 1.4 | 534 | 
15 | CC(=O)N1N=C(Nc2nc3ccc([N+](=O)[O-])cc3s2)CC1c1ccc(Cl)cc1 (stereo unspecified) | 3.88 | 132 | 2.48 | 328 | 138
16 | O=C(/C=C/c1ccc(Cl)cc1)Nc1nc2ccccc2s1 | 3.44 | 367 | 1.1 | 402 | 
17 | O=C(/C=C/c1ccccc1)Nc1nc2ccc([N+](=O)[O-])cc2s1 | 3.31 | 485 | 1.3 | 633 | 
18 | Cc1ccc2nc(NC(=O)/C=C/c3ccc(O)cc3)sc2c1 | 3.57 | 271 | 1.42 | 387 | 
19 | O=C(/C=C/c1ccccc1)Nc1nc2ccccc2s1 | 3.19 | 646 | 1.28 | 832 | 
20 | COc1ccc(/C=C/C(=O)Nc2nc3ccc(Cl)cc3s2)cc1O | 3.51 | 320 | 1.46 | 470 | 
21 | O=C(/C=C/c1ccc(O)cc1)Nc1nc2ccccc2s1 | 3.29 | 517 | 1.78 | 925 | 

Row | SMILES | pED50 (Mus musculus [1]) | ED50 (Mus musculus [1]) [µmol/kg] | PI (Mus musculus [2]) | TD50 at 1 min [3] [µmol/kg] | ED50 (Mus musculus [4]) [µmol/kg]
22 | CC(=O)N1N=C(Nc2nc3ccc(C)cc3s2)CC1c1ccco1 (stereo unspecified) | 3.79 | 160 | 1.51 | 243 | 
23 | O=C1NC(=O)C(c2ccccc2)(c2ccccc2)N1 [PHENYTOIN] |  | 13.8 | 8.01 | 110 | 
24 | O=C(/C=C/c1ccc(Cl)cc1)Nc1nc2ccc(Cl)cc2s1 | 3.69 | 204 | 2.82 | 576 | 
25 | Cc1ccc2nc(NC(=O)/C=C/c3ccco3)sc2c1 | 3.3 | 505 | 1.19 | 603 | 
26 | O=C(/C=C/c1ccccc1)Nc1nc2ccc(Cl)cc2s1 | 3.37 | 425 | 1.34 | 570 | 
27 | CC(=O)N1N=C(Nc2nc3ccccc3s2)CC1c1ccc(Cl)cc1 (stereo unspecified) | 3.68 | 209 | 1.73 | 364 | 
28 | COc1ccc(C2CC(Nc3nc4ccccc4s3)=NN2C(C)=O)cc1O (stereo unspecified) | 3.59 | 259 | 1.47 | 382 | 
29 | CC(=O)N1N=C(Nc2nc3ccc([N+](=O)[O-])cc3s2)CC1c1ccco1 (stereo unspecified) | 3.56 | 274 | 1.29 | 355 | 
30 | CC(=O)N1N=C(Nc2nc3ccc(Cl)cc3s2)CC1c1ccco1 (stereo unspecified) | 3.67 | 212 | 1.82 | 387 | 
31 | CC(=O)N1N=C(Nc2nc3ccc([N+](=O)[O-])cc3s2)CC1c1ccc(O)cc1 (stereo unspecified) | 3.79 | 162 | 1.29 | 210 | 
32 | O=C(/C=C/c1ccc(O)cc1)Nc1nc2ccc([N+](=O)[O-])cc2s1 | 3.42 | 382 | 1.57 | 602 | 
33 | COc1ccc(C2CC(Nc3nc4ccc([N+](=O)[O-])cc4s3)=NN2C(C)=O)cc1O (stereo unspecified) | 3.75 | 178 | 1.43 | 256 | 
34 | COc1ccc(/C=C/C(=O)Nc2nc3ccc(Cl)cc3s2)cc1 | 3.59 | 259 | 1.79 | 465 | 
35 | CC(=O)N1N=C(Nc2nc3ccc([N+](=O)[O-])cc3s2)CC1c1ccccc1 (stereo unspecified) | 3.67 | 216 | 1.65 | 357 | 
36 | O=C(/C=C/c1ccc(Cl)cc1)Nc1nc2ccc([N+](=O)[O-])cc2s1 | 3.59 | 259 | 3.03 | 787 | 
37 | O=C(/C=C/c1ccc(O)cc1)Nc1nc2ccc(Cl)cc2s1 | 3.49 | 322 | 1.28 | 413 | 
38 | O=C(/C=C/c1ccco1)Nc1nc2ccc([N+](=O)[O-])cc2s1 | 3.22 | 597 | 1.39 | 834 | 
39 | COc1ccc(/C=C/C(=O)Nc2nc3ccc([N+](=O)[O-])cc3s2)cc1 | 3.5 | 315 | 1.47 | 466 | 
40 | COc1ccc(/C=C/C(=O)Nc2nc3ccc(C)cc3s2)cc1O | 3.57 | 271 | 1.18 | 321 | 
41 | CC(=O)N1N=C(Nc2nc3ccc(Cl)cc3s2)CC1c1ccccc1 (stereo unspecified) | 3.79 | 161 | 1.52 | 245 | 
42 | Cc1ccc2nc(NC(=O)/C=C/c3ccc(Cl)cc3)sc2c1 | 3.82 | 152 | 2.67 | 408 | 
